In ChEMBL document CHEMBL1126015, “Heteroatom analogues of bemoradan: chemistry and cardiotonic activity of 1,4-benzothiazinylpyridazinones” (J Med Chem, 1992):

What was measured:
[1] = system: Canis familiaris; test: Increase in cardiac force in dog at 75 ug/kg intravenous dose; type: functional, Canis lupus familiaris
[2] = organism: Canis familiaris; test: 50% increase in cardiac force in dog by id dose; type: functional; conditions: Canis lupus familiaris, Heart
How it was run: (§1)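 Anesthetized dogs; the value is the dose, given iv or intraduodenally, that raises cardiac force by 50%.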

[3] = system: Canis familiaris; test: 50% increase in cardiac force in dog by intravenous dose; type: functional; conditions: Canis lupus familiaris, Heart; how it was run: as §1

Row | SMILES | Change [1] [%] | ED50 [2] [µg/kg] | ED50 [3] [µg/kg]
1 | CN1C(=O)CS(=O)(=O)c2cc(C3=NNC(=O)CC3)ccc21 | 20 |  | 
2 | O=C1CCC(c2ccc3c(c2)SCC(=O)N3)=NN1 | 62 |  | 
3 | CN1C(=O)C[S+]([O-])c2cc(C3=NNC(=O)CC3)ccc21 (stereo unspecified) | -3 |  | 
4 | CN1C(=O)CSc2cc(C3=NNC(=O)CC3)ccc21 | 38 |  | 
5 | CC1CC(=O)NN=C1c1ccc2c(c1)OCC(=O)N2 (stereo unspecified) [BEMORADAN] |  | 10 | 5.4
